In one data set the target is T1, hOAT3 (Homo sapiens, UniProt Q8TCC7).
T1 sequence (Q8TCC7 1-542): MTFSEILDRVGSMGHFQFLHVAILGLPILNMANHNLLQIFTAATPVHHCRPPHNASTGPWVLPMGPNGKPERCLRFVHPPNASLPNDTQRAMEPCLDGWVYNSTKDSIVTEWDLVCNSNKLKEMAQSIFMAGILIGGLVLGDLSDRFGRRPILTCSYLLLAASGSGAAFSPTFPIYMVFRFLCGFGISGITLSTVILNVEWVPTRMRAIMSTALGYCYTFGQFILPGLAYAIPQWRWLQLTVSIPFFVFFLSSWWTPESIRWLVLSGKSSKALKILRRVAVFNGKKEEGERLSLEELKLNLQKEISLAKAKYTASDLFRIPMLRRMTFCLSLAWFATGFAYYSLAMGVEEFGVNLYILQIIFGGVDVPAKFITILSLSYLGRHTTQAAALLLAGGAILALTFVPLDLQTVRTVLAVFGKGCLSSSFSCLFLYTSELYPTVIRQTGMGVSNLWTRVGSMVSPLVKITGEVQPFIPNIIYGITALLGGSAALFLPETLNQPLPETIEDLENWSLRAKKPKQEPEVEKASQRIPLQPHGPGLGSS
Kind of data set: Cellular uptake and kinetics in S2-hOAT3 vs Mock cells. It is filed as in vitro ADME.

The target in the next data set is T2, hOATP1B3 (Homo sapiens, UniProt Q9NPD5).
T2 sequence (Q9NPD5 1-702): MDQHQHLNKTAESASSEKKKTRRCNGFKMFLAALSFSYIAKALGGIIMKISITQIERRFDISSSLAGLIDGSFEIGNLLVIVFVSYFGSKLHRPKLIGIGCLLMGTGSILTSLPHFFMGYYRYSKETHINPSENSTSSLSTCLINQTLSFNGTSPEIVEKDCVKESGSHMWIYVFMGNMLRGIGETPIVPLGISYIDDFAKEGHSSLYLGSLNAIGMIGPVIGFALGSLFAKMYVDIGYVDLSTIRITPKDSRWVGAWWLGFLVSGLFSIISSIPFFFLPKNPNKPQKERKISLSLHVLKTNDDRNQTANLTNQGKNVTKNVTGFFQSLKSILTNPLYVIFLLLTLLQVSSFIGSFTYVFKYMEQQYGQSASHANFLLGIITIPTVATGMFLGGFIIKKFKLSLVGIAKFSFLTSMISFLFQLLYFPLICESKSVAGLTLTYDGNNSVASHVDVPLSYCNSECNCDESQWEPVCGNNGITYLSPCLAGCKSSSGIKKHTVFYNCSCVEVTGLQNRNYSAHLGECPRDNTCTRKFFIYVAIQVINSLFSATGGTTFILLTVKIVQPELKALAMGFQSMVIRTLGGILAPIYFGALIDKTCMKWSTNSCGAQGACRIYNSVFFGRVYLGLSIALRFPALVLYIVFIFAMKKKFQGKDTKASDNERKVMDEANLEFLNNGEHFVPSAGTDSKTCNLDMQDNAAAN
Kind of data set: Cellular uptake and kinetics in HEK293-hOATP1B3 vs Mock cells. It is filed as in vitro ADME. Summed up: (§1)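 Transfected cells and matching Mock cells were seeded at 2 × 10⁵ cells/mL and grown 2 days. After a DPBS (pH 7.4) wash and 10 min preincubation at 37 °C, cells took up 100 μmol/L test compound for 2–5 min at 37 °C. Uptake was stopped with three ice-cold DPBS washes, followed by methanol extraction and HPLC–MS. Values were normalised to BCA protein and compared with Mock.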

The next data set concerns the target T3, hOATP2B1 (Homo sapiens, UniProt O94956).
T3 sequence (O94956 1-709): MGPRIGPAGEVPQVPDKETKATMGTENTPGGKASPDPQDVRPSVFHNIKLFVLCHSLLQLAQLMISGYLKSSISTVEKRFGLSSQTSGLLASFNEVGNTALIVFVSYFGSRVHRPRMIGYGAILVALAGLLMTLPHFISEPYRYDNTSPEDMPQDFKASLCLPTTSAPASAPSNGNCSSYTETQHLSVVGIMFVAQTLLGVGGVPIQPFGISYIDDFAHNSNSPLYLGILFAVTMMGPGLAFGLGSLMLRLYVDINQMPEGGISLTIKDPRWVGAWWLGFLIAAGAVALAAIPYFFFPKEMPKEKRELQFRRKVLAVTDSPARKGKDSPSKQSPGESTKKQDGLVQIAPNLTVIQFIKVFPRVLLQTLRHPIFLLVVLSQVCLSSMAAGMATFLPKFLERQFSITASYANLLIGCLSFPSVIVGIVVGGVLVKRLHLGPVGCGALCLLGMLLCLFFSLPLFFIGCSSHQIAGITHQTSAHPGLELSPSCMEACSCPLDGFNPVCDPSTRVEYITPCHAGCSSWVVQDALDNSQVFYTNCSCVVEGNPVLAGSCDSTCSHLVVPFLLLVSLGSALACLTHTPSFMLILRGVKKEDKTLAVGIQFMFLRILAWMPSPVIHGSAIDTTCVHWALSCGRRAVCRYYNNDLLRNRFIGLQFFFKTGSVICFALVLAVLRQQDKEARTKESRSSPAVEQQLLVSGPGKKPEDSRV
Briefly: Cellular uptake in HEK293-hOATP2B1 vs Mock cells. The data set is classed as in vitro ADME.

The target in the next data set is T4, hOATP1B1 (Homo sapiens, UniProt Q9Y6L6).
T4 sequence (Q9Y6L6 1-691): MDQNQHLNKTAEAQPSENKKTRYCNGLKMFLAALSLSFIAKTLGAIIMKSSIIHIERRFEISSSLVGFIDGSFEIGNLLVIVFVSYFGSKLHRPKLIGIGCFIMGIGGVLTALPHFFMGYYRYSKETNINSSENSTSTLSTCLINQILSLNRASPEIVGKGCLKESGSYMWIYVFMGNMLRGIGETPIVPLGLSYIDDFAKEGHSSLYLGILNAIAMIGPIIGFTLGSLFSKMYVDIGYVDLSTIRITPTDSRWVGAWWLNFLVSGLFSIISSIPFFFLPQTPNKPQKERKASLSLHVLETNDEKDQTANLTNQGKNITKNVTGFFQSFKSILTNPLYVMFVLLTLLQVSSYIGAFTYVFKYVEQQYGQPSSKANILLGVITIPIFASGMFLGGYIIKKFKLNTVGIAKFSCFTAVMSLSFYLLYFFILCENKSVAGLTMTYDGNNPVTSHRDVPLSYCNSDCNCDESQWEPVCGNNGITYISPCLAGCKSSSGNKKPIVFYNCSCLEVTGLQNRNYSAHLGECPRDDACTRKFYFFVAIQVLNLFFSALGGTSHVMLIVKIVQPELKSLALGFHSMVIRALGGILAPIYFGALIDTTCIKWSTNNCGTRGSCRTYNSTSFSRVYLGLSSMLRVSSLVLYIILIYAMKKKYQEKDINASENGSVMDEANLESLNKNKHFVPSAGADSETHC
Briefly: Cellular uptake and kinetics in HEK293-hOATP1B1 vs Mock cells. The data set is classed as in vitro ADME.

A further data set deals with mice liver slices. Briefly: In vitro uptake of TDE in mice liver slices. It is filed as in vitro ADME, Kunming mice. Particulars: TDE 10 μmol/L. The gist of the method: (§2)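 Kunming mice (20–25 g, fasted 12 h) were anaesthetised with urethane, and kidney or liver was decapsulated into ice-cold oxygenated buffer at pH 7.5. Slices of about 30 mg were preincubated 5 min under carbogen at 4 or 37 °C. They were then incubated with 10 μmol/L test compound for 5, 10 or 30 min, with or without reference OAT1/OAT3 or OATP inhibitors or co-ingredients. Slices were then washed, blotted, weighed and homogenised, then extracted with methanol and an internal standard for HPLC–MS.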

For a further data set, the target named is T5, hOAT1 (Homo sapiens, UniProt Q4U2R8).
T5 sequence (Q4U2R8 1-563): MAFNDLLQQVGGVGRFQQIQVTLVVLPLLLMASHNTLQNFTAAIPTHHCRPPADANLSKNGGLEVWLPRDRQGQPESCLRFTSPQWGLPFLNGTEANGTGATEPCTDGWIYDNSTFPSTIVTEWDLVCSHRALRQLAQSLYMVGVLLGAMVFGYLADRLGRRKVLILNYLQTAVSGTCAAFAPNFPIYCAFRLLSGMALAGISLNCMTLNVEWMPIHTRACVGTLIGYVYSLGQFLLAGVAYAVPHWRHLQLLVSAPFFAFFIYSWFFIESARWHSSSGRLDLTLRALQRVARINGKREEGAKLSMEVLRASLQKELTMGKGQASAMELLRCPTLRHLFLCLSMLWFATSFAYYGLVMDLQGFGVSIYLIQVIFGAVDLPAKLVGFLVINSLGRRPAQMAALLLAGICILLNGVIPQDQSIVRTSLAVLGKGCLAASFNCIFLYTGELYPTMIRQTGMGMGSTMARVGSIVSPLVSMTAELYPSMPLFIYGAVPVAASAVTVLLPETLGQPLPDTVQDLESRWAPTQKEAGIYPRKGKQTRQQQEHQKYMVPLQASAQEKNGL
Briefly: Cellular uptake in MDCK-hOAT1 vs Mock cells. The data set is classed as in vitro ADME. As to conditions: 100 μmol/L, substrate if >2-fold of wild type. The gist of the method: as §1

Another data set concerns mice kidney slices. Kind of data set: In vitro uptake of TDE in mice kidney slices. The data set is classed as in vitro ADME, Kunming mice. As to conditions: TDE 10 μmol/L. The gist of the method:
as §2

Substrate in data set [1]: COc1cc2c(cc1OC)[C@@H]1Cc3ccc(OC)c(OC)c3CN1CC2
Briefly: Cellular uptake and kinetics in S2-hOAT3 vs Mock cells. It is filed as in vitro ADME, human. Particulars: other: hOAT3, TDE 0.03-10 μmol/L, 2 min, 37 °C, Eadie-Hofstee, pH 7.4.

Where [2] appears, read: 100 μmol/L, substrate if >2-fold of wild type.

Where a name gives a salt, the structure may show the parent alone.

On to `CC12CCC3c4ccc(OS(=O)(=O)O)cc4CCC3C1CCC2=O` (stereo not drawn) [3H-ES, 3H-estrone sulfate, reference compound], for which the “accumulation of model substrate, fold higher than in Mock cells” value worked out at 5.6 fold on hOAT3 (50 nmol/L 3H-ES, 2 min, S2-hOAT3 vs Mock); 4.7 fold at hOATP1B3 (50 nmol/L 3H-ES, 2 min, HEK293-hOATP1B3 vs Mock); 4.2 fold on hOATP2B1 (50 nmol/L 3H-ES, 2 min, HEK293-hOATP2B1 vs Mock); 10.3 fold on hOATP1B1 (50 nmol/L 3H-ES, 2 min, HEK293-hOATP1B1 vs Mock). For the same molecule, the “Uptake rate, Control” value was 0.62 ± 0.015∗∗ pmol/mg protein/min at hOAT3 (S2-hOAT3, 50 nmol/L 3H-ES, 2 min); 0.52 ± 0.017∗∗ pmol/mg protein/min at hOATP1B3 (HEK293-hOATP1B3, 50 nmol/L 3H-ES, 2 min); 0.46 ± 0.011∗∗ pmol/mg protein/min on hOATP2B1 (HEK293-hOATP2B1, 50 nmol/L 3H-ES, 2 min); 1.13 ± 0.11∗∗ pmol/mg protein/min on hOATP1B1 (HEK293-hOATP1B1, 50 nmol/L 3H-ES, 2 min). In addition, the “Uptake rate, Control + inhibitor” value on hOAT3 (S2-hOAT3, 50 nmol/L 3H-ES, 2 min, inhibitor not named) is recorded as 0.29 ± 0.17 pmol/mg protein/min; on hOATP1B3 (HEK293-hOATP1B3, 50 nmol/L 3H-ES, 2 min, inhibitor not named), 0.24 ± 0.13 pmol/mg protein/min; at hOATP2B1 (HEK293-hOATP2B1, 50 nmol/L 3H-ES, 2 min, inhibitor not named) it was 0.19 ± 0.034 pmol/mg protein/min; at hOATP1B1 (HEK293-hOATP1B1, 50 nmol/L 3H-ES, 2 min, inhibitor not named) it was 0.35 ± 0.14 pmol/mg protein/min.
Turning to `CO[C@H]1/C=C/O[C@@]2(C)Oc3c(C)c(O)c4c(O)c(c(/C=N/N5CCN(C)CC5)c(O)c4c3C2=O)NC(=O)/C(C)=C\C=C\[C@H](C)[C@H](O)[C@@H](C)[C@@H](O)[C@@H](C)[C@H](OC(C)=O)[C@@H]1C` [Rifampicin, rifampicin, reference compound], in the data set with mice liver slices (mice liver slices), the “effect on the uptake of TDE in liver slices” value is listed as “could inhibit”.
Consider `COc1cc2c(cc1OC)[C@@H]1Cc3ccc(OC)c(OC)c3CN1CC2` [TDE, tetrahydropalmatine], for which the “accumulation in S2-hOAT3, fold higher than wild type (S2-Mock)” value at hOAT3 (setting [2]) is on record as “about 2.25 fold”. For the same molecule, the “accumulation in HEK293-hOATP1B3 vs HEK293 wild type” value at hOATP1B3 (setting [2]) is on record as 3.31 fold. Further, the Vmax on hOATP1B3 (hOATP1B3, TDE 0.03-10 μmol/L, 2 min, 37 °C, Eadie-Hofstee) was found to be 512.09 pmol/mg protein/min. Further, the Km at 2 min on hOATP1B3 (human, pH 7.4) is 6.72 µM. In addition, the “accumulation in MDCK-hOAT1, fold higher than in MDCK-Mock” value at hOAT1 is “about 1.25 fold”. The “accumulation in HEK293-hOATP2B1 vs HEK293 wild type” value on hOATP2B1 (setting [2]) is “less than 2 fold”. The “accumulation in hOATP1B1-overexpressed cell lines compared to wild type” value at hOATP1B1 (100 μmol/L) was “could largely accumulate”. Further, the “accumulation of TDE at 37 °C, fold greater than at 4 °C” value with mice liver slices (liver slices, 30 min) is given as “approximately 2.3 fold”.
For `CCCN(CCC)S(=O)(=O)c1ccc(C(=O)O)cc1` [probenecid, reference compound], in the data set with mice kidney slices, the “effect on the uptake of TDE in kidney slices” value was “could inhibit”.

B1: hOAT3 (Homo sapiens) (protein)
chain: MTFSEILDRVGSMGHFQFLHVAILGLPILNMANHNLLQIFTAATPVHHCRPPHNASTGPWVLPMGPNGKPERCLRFVHPPNASLPNDTQRAMEPCLDGWVYNSTKDSIVTEWDLVCNSNKLKEMAQSIFMAGILIGGLVLGDLSDRFGRRPILTCSYLLLAASGSGAAFSPTFPIYMVFRFLCGFGISGITLSTVILNVEWVPTRMRAIMSTALGYCYTFGQFILPGLAYAIPQWRWLQLTVSIPFFVFFLSSWWTPESIRWLVLSGKSSKALKILRRVAVFNGKKEEGERLSLEELKLNLQKEISLAKAKYTASDLFRIPMLRRMTFCLSLAWFATGFAYYSLAMGVEEFGVNLYILQIIFGGVDVPAKFITILSLSYLGRHTTQAAALLLAGGAILALTFVPLDLQTVRTVLAVFGKGCLSSSFSCLFLYTSELYPTVIRQTGMGVSNLWTRVGSMVSPLVKITGEVQPFIPNIIYGITALLGGSAALFLPETLNQPLPETIEDLENWSLRAKKPKQEPEVEKASQRIPLQPHGPGLGSS
In the case of B1, in data set [1], the Km was determined as 1.44 µmol/L and the Vmax is 188.45 pmol/mg protein/min.

One may read the Km as the substrate concentration at which the rate is half of its maximum.

The values are drawn from PMC7564327 (Acta Pharmaceutica Sinica. B, 2020).
